In brackets after ≈: the same amount, converted by molar mass.
Columns and labels:
Type in all cases: functional
Escherichia coli [1] = assay: Antimicrobial activity against Escherichia coli DSM 682 after 48 hr by agar dilution method; conditions: DSM 682, 48 h
Summary of the method: (§1)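 Agar dilution on standard plate count agar: 0.5 mL of a 2-fold serial dilution of sample mixed into 9.5 mL medium, poured into Petri dishes, organism streaked on the surface. Incubated at 28 °C (36 and 48 h). MIC is the lowest tested concentration with no visible growth.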

Escherichia coli [2] = assay: Antimicrobial activity against Escherichia coli ATCC 35346 after 48 hr by agar dilution method; conditions: ATCC 35346, 48 h; summary of the method: as §1
Stutzerimonas stutzeri = assay: Antimicrobial activity against Pseudomonas stutzeri ATCC 962 after 48 hr by agar dilution method; conditions: ATCC 962, 48 h; summary of the method: as §1
Pseudomonas aeruginosa = assay: Antimicrobial activity against Pseudomonas aeruginosa DSM 1117 after 48 hr by agar dilution method; conditions: DSM 1117, 48 h; summary of the method: as §1
[3] = test system: Limosilactobacillus fermentum; assay: Antimicrobial activity against Lactobacillus fermentum DSM 20052 after 48 hr by agar dilution method; conditions: DSM 20052, 48 h; summary of the method: as §1
Lacticaseibacillus casei = assay: Antimicrobial activity against Lactobacillus casei DSM 20011 after 48 hr by agar dilution method; conditions: DSM 20011, 48 h; summary of the method: as §1
[4] = test system: Lactiplantibacillus plantarum; assay: Antimicrobial activity against Lactobacillus plantarum DSM 20174 after 48 hr by agar dilution method; conditions: DSM 20174, 48 h; summary of the method: as §1
[5] = test system: Lacticaseibacillus rhamnosus; assay: Antimicrobial activity against Lactobacillus rhamnosus DSM 20021 after 48 hr by agar dilution method; conditions: DSM 20021, 48 h; summary of the method: as §1
Bacillus cereus = assay: Antimicrobial activity against Bacillus cereus DSM 345 after 48 hr by agar dilution method; conditions: DSM 345, 48 h; summary of the method: as §1
Micrococcus luteus = assay: Antimicrobial activity against Micrococcus luteus DSM 348 after 48 hr by agar dilution method; conditions: DSM 348, 48 h; summary of the method: as §1
Staphylococcus aureus = assay: Antimicrobial activity against Staphylococcus aureus subsp. aureus DSM 346 after 48 hr by agar dilution method; conditions: DSM 346, 48 h; summary of the method: as §1
[6] = test system: Staphylococcus epidermidis; assay: Antimicrobial activity against Staphylococcus epidermidis DSM 1798 after 48 hr by agar dilution method; conditions: DSM 1798, 48 h; summary of the method: as §1
Bacillus licheniformis = assay: Antimicrobial activity against Bacillus licheniformis DSM 13=ATCC 14580 after 48 hr by agar dilution method; conditions: DSM 13 = ATCC 14580, 48 h; summary of the method: as §1
Aspergillus fumigatus = assay: Antimicrobial activity against Aspergillus fumigatus ATCC 1028 after 48 hr by agar dilution method; conditions: ATCC 1028, 48 h
Summary of the method: (§2)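 Fungi tested by agar dilution in malt agar. Serial 2-fold sample dilutions (0.5 mL) were mixed with 9.5 mL medium and plated, then streaked with the organism. Incubation at 28 °C for 36 and 48 h. MIC is the lowest tested concentration without growth.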

Bacillus subtilis = assay: Antimicrobial activity against Bacillus subtilis DSM 345 after 48 hr by agar dilution method; conditions: DSM 345, 48 h; summary of the method: as §1
Aspergillus flavus = assay: Antimicrobial activity against Aspergillus flavus ATCC 11655 after 48 hr by agar dilution method; conditions: ATCC 11655, 48 h; summary of the method: as §2
Aspergillus niger = assay: Antimicrobial activity against Aspergillus niger ATCC 1040 after 48 hr by agar dilution method; conditions: ATCC 1040, 48 h; summary of the method: as §2
Rhizopus arrhizus = assay: Antimicrobial activity against Rhizopus oryzae ATCC 56536 after 48 hr by agar dilution method; conditions: ATCC 56536, 48 h; summary of the method: as §2
Trichoderma viride = assay: Antimicrobial activity against Hypocrea rufa ATCC 28020 after 48 hr by agar dilution method; conditions: ATCC 28020, 48 h; summary of the method: as §2
Setophoma terrestris = assay: Antimicrobial activity against Setophoma terrestris ATCC 11321 after 48 hr by agar dilution method; conditions: ATCC 11321, 48 h; summary of the method: as §2
Penicillium expansum = assay: Antimicrobial activity against Penicillium expansum ATCC 7861 after 48 hr by agar dilution method; conditions: ATCC 7861, 48 h; summary of the method: as §2
[7] = test system: Hanseniaspora guilliermondii; assay: Antimicrobial activity against Hanseniaspora guilliermondii CBS 465 after 48 hr by agar dilution method; conditions: CBS 465, 48 h
Summary of the method: (§3)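 Yeast peptone dextrose agar plates, each holding a 2-fold serial dilution of sample (0.5 mL into 9.5 mL medium). Yeast streaked onto the plates and incubated at 28 °C, read at 36 and 48 h. MIC is the lowest concentration tested showing no growth.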

Hanseniaspora uvarum [8] = assay: Antimicrobial activity against Hanseniaspora uvarum CBS 314 after 48 hr by agar dilution method; conditions: CBS 314, 48 h; summary of the method: as §3
Hanseniaspora vineae = assay: Antimicrobial activity against Hanseniaspora vineae CBS 2171 after 48 hr by agar dilution method; conditions: CBS 2171, 48 h; summary of the method: as §3
Hanseniaspora osmophila = assay: Antimicrobial activity against Hanseniaspora osmophila CBS 313 after 48 hr by agar dilution method; conditions: CBS 313, 48 h; summary of the method: as §3
Hanseniaspora uvarum [9] = assay: Antimicrobial activity against Hanseniaspora uvarum AP23 after 48 hr by agar dilution method; conditions: Distaam AP23, 48 h; summary of the method: as §3
Candida albicans = assay: Antimicrobial activity against Candida albicans CBS 562 after 48 hr by agar dilution method; conditions: CBS 562, 48 h; summary of the method: as §3
[10] = test system: Schizosaccharomyces pombe; assay: Antimicrobial activity against Schizosaccharomyces pombe Diproval 106 after 48 hr by agar dilution method; conditions: Diproval 106, 48 h; summary of the method: as §3
Saccharomycodes ludwigii = assay: Antimicrobial activity against Saccharomycodes ludwigii Diproval 120 after 48 hr by agar dilution method; conditions: Diproval 120, 48 h; summary of the method: as §3
Saccharomyces cerevisiae [11] = assay: Antimicrobial activity against Saccharomyces cerevisiae Diproval 9109 after 48 hr by agar dilution method; conditions: Diproval 9109, 48 h; summary of the method: as §3
Saccharomyces cerevisiae [12] = assay: Antimicrobial activity against Saccharomyces cerevisiae Diproval 7070 after 48 hr by agar dilution method; conditions: Diproval 7070, 48 h; summary of the method: as §3
Saccharomyces cerevisiae [13] = assay: Antimicrobial activity against Saccharomyces cerevisiae Diproval 8167 after 48 hr by agar dilution method; conditions: Diproval 8167, 48 h; summary of the method: as §3
Saccharomyces cerevisiae [14] = assay: Antimicrobial activity against Saccharomyces cerevisiae Diproval 2439 after 48 hr by agar dilution method; conditions: Diproval 2439, 48 h; summary of the method: as §3
Saccharomyces cerevisiae [15] = assay: Antimicrobial activity against Saccharomyces cerevisiae Diproval 6073 after 48 hr by agar dilution method; conditions: Diproval 6073, 48 h; summary of the method: as §3
Saccharomyces cerevisiae [16] = assay: Antimicrobial activity against Saccharomyces cerevisiae Diproval 404 after 48 hr by agar dilution method; conditions: Diproval 404, 48 h; summary of the method: as §3
Enterococcus faecalis = assay: Antimicrobial activity against Enterococcus faecalis DSM 2570 after 48 hr by agar dilution method; conditions: DSM 2570, 48 h; summary of the method: as §1

Row | MIC (Escherichia coli [1]) [µg/mL] | MIC (Escherichia coli [2]) [µg/mL] | MIC (Stutzerimonas stutzeri) [µg/mL] | MIC (Pseudomonas aeruginosa) [µg/mL] | MIC [3] [µg/mL] | MIC (Lacticaseibacillus casei) [µg/mL] | MIC [5] [µg/mL] | MIC (Bacillus cereus) [µg/mL] | MIC (Micrococcus luteus) [µg/mL] | MIC (Staphylococcus aureus) [µg/mL] | MIC [6] [µg/mL] | MIC (Bacillus licheniformis) [µg/mL] | MIC (Aspergillus fumigatus) [µg/mL] | MIC (Bacillus subtilis) [µg/mL] | MIC (Aspergillus flavus) [µg/mL] | MIC (Aspergillus niger) [µg/mL] | MIC (Rhizopus arrhizus) [µg/mL] | MIC (Trichoderma viride) [µg/mL] | MIC (Setophoma terrestris) [µg/mL] | Compound | MIC [4] [µg/mL] | other results
1 | 1000 (≈ 697 µM) | 1000 (≈ 697 µM) | > 1000 | > 1000 | 1000 (≈ 697 µM) | 1000 (≈ 697 µM) | 1000 (≈ 697 µM) | 1000 (≈ 697 µM) | > 1000 | > 1000 | > 1000 | > 1000 | > 1000 | > 1000 | > 1000 | > 1000 | 125 (≈ 87.1 µM) | 500 (≈ 348 µM) | 125 (≈ 87.1 µM) | C=C(CCC1(OC)O[C@H]2C[C@H]3[C@@H]4CC[C@H]5C[C@@H](O[C@@H]6O[C@H](CO)[C@H](O[C@@H]7O[C@H](CO)[C@@H](O)[C@H](O[C@@H]8O[C@H](CO)[C@@H](O)[C@H](O)[C@H]8O)[C@H]7O[C@@H]7O[C@H](CO)[C@@H](O)[C@H](O[C@@H]8O[C@H](CO)[C@@H](O)[C@H](O)[C@H]8O)[C@H]7O)[C@H](O)[C@H]6O)[C@H](O)C[C@]5(C)[C@H]4CC[C@]3(C)[C@H]2[C@@H]1C)CO[C@@H]1O[C@H](CO)[C@@H](O)[C@H](O)[C@H]1O (some centres not stated) [Capsicoside E] | 1000 (≈ 697 µM) | MIC (Penicillium expansum): 1000 µg/mL (≈ 697 µM); MIC [7]: 50 µg/mL (≈ 34.8 µM); MIC (Hanseniaspora uvarum [8]): 25 µg/mL (≈ 17.4 µM); MIC (Hanseniaspora vineae): 50 µg/mL (≈ 34.8 µM); MIC (Hanseniaspora osmophila): 100 µg/mL (≈ 69.7 µM); MIC (Hanseniaspora uvarum [9]): 25 µg/mL (≈ 17.4 µM); MIC (Candida albicans): 25 µg/mL (≈ 17.4 µM); MIC [10]: 100 µg/mL (≈ 69.7 µM); MIC (Saccharomycodes ludwigii): 50 µg/mL (≈ 34.8 µM); MIC (Saccharomyces cerevisiae [11]): 50 µg/mL (≈ 34.8 µM); MIC (Saccharomyces cerevisiae [12]): 50 µg/mL (≈ 34.8 µM); MIC (Saccharomyces cerevisiae [13]): 50 µg/mL (≈ 34.8 µM); MIC (Saccharomyces cerevisiae [14]): 50 µg/mL (≈ 34.8 µM); MIC (Saccharomyces cerevisiae [15]): 50 µg/mL (≈ 34.8 µM); MIC (Saccharomyces cerevisiae [16]): 50 µg/mL (≈ 34.8 µM); MIC (Enterococcus faecalis): > 1000 µg/mL
2 | 1000 (≈ 696 µM) | 1000 (≈ 696 µM) | > 1000 | > 1000 | 1000 (≈ 696 µM) | 1000 (≈ 696 µM) | 1000 (≈ 696 µM) | 1000 (≈ 696 µM) | > 1000 | > 1000 | > 1000 | > 1000 | > 1000 | > 1000 | > 1000 | > 1000 | 125 (≈ 87 µM) | 250 (≈ 174 µM) | 125 (≈ 87 µM) | COC1(CC[C@@H](C)CO[C@@H]2O[C@H](CO)[C@@H](O)[C@H](O)[C@H]2O)O[C@H]2C[C@H]3[C@@H]4CC[C@H]5C[C@@H](O[C@@H]6O[C@H](CO)[C@H](O[C@@H]7O[C@H](CO)[C@@H](O)[C@H](O[C@@H]8O[C@H](CO)[C@@H](O)[C@H](O)[C@H]8O)[C@H]7O[C@@H]7O[C@H](CO)[C@@H](O)[C@H](O[C@@H]8O[C@H](CO)[C@@H](O)[C@H](O)[C@H]8O)[C@H]7O)[C@H](O)[C@H]6O)[C@H](O)C[C@]5(C)[C@H]4CC[C@]3(C)[C@H]2[C@@H]1C (some centres not stated) [O-METHYLCAPSICOSIDE A] | 1000 (≈ 696 µM) | MIC (Penicillium expansum): 1000 µg/mL (≈ 696 µM); MIC [7]: 25 µg/mL (≈ 17.4 µM); MIC (Hanseniaspora uvarum [8]): 25 µg/mL (≈ 17.4 µM); MIC (Hanseniaspora vineae): 25 µg/mL (≈ 17.4 µM); MIC (Hanseniaspora osmophila): 50 µg/mL (≈ 34.8 µM); MIC (Hanseniaspora uvarum [9]): 50 µg/mL (≈ 34.8 µM); MIC (Candida albicans): 50 µg/mL (≈ 34.8 µM); MIC [10]: 50 µg/mL (≈ 34.8 µM); MIC (Saccharomycodes ludwigii): 50 µg/mL (≈ 34.8 µM); MIC (Saccharomyces cerevisiae [11]): 50 µg/mL (≈ 34.8 µM); MIC (Saccharomyces cerevisiae [12]): 50 µg/mL (≈ 34.8 µM); MIC (Saccharomyces cerevisiae [13]): 50 µg/mL (≈ 34.8 µM); MIC (Saccharomyces cerevisiae [14]): 50 µg/mL (≈ 34.8 µM); MIC (Saccharomyces cerevisiae [15]): 50 µg/mL (≈ 34.8 µM); MIC (Saccharomyces cerevisiae [16]): 50 µg/mL (≈ 34.8 µM); MIC (Enterococcus faecalis): > 1000 µg/mL

Reference: ChEMBL document CHEMBL3044709, “Antimicrobial furostanol saponins from the seeds of Capsicum annuum L. var. acuminatum” (2002)
